Assay results published in ChEMBL document CHEMBL1681765, “Structure-activity relationships of hypervalent organochalcogenanes as inhibitors of cysteine cathepsins V and S” (Bioorg Med Chem, 2011).

Tests used:
[1] = target: T1, Cathepsin L2 (Homo sapiens) (UniProt O60911); experiment: Inhibition of Cathepsin V assessed as second-order inactivation rate constant by spectrofluorometry
T1 sequence (whole entry): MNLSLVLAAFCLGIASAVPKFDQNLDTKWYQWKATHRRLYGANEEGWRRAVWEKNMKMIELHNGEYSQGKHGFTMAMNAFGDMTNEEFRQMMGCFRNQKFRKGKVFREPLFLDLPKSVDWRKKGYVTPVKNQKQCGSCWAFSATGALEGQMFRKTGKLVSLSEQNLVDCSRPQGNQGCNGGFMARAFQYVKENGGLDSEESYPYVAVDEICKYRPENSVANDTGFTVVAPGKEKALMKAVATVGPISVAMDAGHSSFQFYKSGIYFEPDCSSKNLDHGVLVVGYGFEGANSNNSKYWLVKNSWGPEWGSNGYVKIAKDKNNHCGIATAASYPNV
In short: (§1)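 Continuous assay: substrate Cbz-Phe-Arg-AMC kept 10-fold below KM, with varying inhibitor concentrations, in enzyme-specific buffer (cathepsin S: phosphate pH 6.5, 2.5 mmol L⁻¹ EDTA; cathepsin V: acetate pH 5.5, 2.5 mmol L⁻¹ EDTA). AMC fluorescence ex 380/em 460 nm. Progress curves fit to P = (vz/kobs)[1−exp(−kobs·t)] + d to obtain kobs.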

[2] = target: Cathepsin S (Homo sapiens) (UniProt P25774); experiment: Inhibition of Cathepsin S assessed as second-order inactivation rate constant by spectrofluorometry; set-up: unit not given here; in short: as §1
Sequence of Cathepsin S (Homo sapiens) (P25774 115-331 limits assumed): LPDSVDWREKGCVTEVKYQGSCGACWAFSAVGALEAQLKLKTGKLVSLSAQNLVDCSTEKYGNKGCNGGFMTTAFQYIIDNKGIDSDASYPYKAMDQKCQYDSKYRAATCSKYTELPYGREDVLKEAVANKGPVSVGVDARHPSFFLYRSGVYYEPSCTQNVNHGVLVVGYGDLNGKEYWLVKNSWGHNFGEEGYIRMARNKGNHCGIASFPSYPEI

[3] = target: T1, Cathepsin L2 (Homo sapiens); experiment: Inhibition of Cathepsin V at 1 umol/L for 2 mins by spectrofluorometry
In short: (§2)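 Enzyme pre-incubated with inhibitor (1 µmol L⁻¹) for 2 min at 37 °C in enzyme-specific buffer (cathepsin S: 50 mmol L⁻¹ sodium phosphate pH 6.5, 2.5 mmol L⁻¹ EDTA; cathepsin V: 50 mmol L⁻¹ sodium acetate pH 5.5, 2.5 mmol L⁻¹ EDTA). Then Cbz-Phe-Arg-AMC (1 µmol L⁻¹) added; fluorescence ex 380/em 460 nm. Residual activity as percentage of uninhibited control; triplicate.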

[4] = target: Cathepsin S (Homo sapiens) (UniProt P25774); experiment: Inhibition of Cathepsin S at 1 umol/L for 2 mins by spectrofluorometry; in short: as §2

Row | Structure (SMILES) | Activity [1] [mol/L/s] | Activity [2] | inhibition [3] [%] | inhibition [4] [%]
1 | CCCC[Se](Br)(Br)c1ccccc1COC | 3400 | 4000 |  | 
2 | CCCC[Se](Cl)(Cl)c1ccccc1[C@@H](C)OC | 900 | 1200 |  | 
3 | CCCC[Te](Br)(Br)c1ccccc1[C@H](C)OC | 7400 | 4900 | 90 | > 90
4 | CCCC[Te](Br)(Br)c1ccccc1[C@@H](C)OC | 3900 | 2500 | 90 | > 90
5 | CCCC[Se](Br)(Br)c1ccccc1[C@@H](C)OC | 1000 | 2200 |  | 
6 | CCCC[Se](Cl)(Cl)c1ccccc1COC | 500 | 1500 |  | 
7 | CCCC[Te](Cl)(Cl)c1ccccc1[C@@H](C)OC | 2500 | 1800 | 90 | 85
8 | CCCC[Se](Cl)(Cl)c1ccccc1[C@H](C)OC | 1000 | 1500 |  | 
9 | CCCC[Te](Cl)(Cl)c1ccccc1[C@H](C)OC | 2400 | 1800 | 90 | 85
10 | CCCC[Te](Cl)(Cl)c1ccccc1COC | 11600 | 1300 | 90 | 85
11 | CCCC[Se](Br)(Br)c1ccccc1[C@H](C)OC | 2200 | 2900 |  | 
12 | CCCC[Te](Br)(Br)c1ccccc1COC | 26400 | 4400 | 90 | 96
